Hits are enriched below; roughly 4.9% of the tested compounds scored in any of these assays.
HSF-1 act – increases HSF-1 driven luciferase reporter signal; 300,000 tested, 1.7% active; activation, % at 9 µM; NIH3T3-HGL HSF-1 luciferase reporter, MG132, 8 h; 100% = twice DMSO control signal; AID 504408;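 active means mean replicate activation of at least 50% with a set share of replicates each reaching 50%; inconclusive means only one of those two conditions met; inactive means mean below 50% and too few replicates reaching it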;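 further: 0% = median of the neutral control wells and 100% = twice that signal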
PHOSPHO1 inh – PHOSPHO1 (human) inhibition; Q8TCT1; recombinant PHOSPHO1, absorbance phosphatase assay; inhibition, % at 13.3 µM; 290,000 tested, 1.1% active; in the data active means inhibition above about 60%
CHT block – inhibits the human high affinity choline transporter | AID 488975 | 310,000 tested, 0.86% active | CHT-expressing cells, membrane potential dye, choline response; stronger effect = lower value | B-score at 10 µM;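 active means B-score over 3 SD under the library average, and starting fluorescence ratio not unusually high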;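 further: choline stimulus applied at its EC90 after an EC20 pre-addition; B-score computed on integrated fluorescence ratio after choline addition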
Target sequence (Q9GZV3 whole entry, looked up): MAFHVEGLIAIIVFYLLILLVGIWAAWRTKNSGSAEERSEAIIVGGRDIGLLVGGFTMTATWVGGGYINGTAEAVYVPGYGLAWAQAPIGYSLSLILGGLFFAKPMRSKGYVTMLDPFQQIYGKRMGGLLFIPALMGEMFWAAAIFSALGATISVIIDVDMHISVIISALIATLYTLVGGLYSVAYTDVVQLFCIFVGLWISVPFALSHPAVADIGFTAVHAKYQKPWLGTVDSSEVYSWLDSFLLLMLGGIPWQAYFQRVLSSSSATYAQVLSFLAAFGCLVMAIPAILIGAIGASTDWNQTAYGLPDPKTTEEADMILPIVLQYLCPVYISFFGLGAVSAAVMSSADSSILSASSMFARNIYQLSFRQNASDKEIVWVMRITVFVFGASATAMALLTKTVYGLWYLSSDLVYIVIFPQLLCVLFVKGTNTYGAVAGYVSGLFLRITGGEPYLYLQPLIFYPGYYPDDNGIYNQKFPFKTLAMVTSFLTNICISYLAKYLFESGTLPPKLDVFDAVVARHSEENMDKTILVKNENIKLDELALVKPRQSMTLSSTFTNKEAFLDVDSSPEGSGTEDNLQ
Lipid droplet – modulators of hepatic lipid droplet formation; AML12 mouse hepatocytes, oleate lipid droplets, BODIPY imaging; 240,000 tested, 0.4% active; inhibition, % at 6.5 µM;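 active means lipid droplet intensity inhibited by at least 50%, with more than 500 cells counted; inconclusive means wells with under 300 cells, treated as cytotoxic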
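System: AML12 hepatocytes (mouse). Probe or stimulus: oleic acid at 100 µM to induce lipid droplet formation. Times: overnight treatment with compound plus oleate. Detection: Image-based BODIPY and DAPI two-channel analysis. Evaluation: percent inhibition of filter-corrected integrated lipid droplet intensity per well.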
HSF1 inh – HSF1 inhibition | activity change, negative = inhibition, % at 7.5 µM (by protocol) | NIH3T3-HGL HSE-luciferase, MG132-induced, luminescence 8 h; stronger effect = lower value | 300,000 tested, 0.77% active;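 active means more than half of replicate wells show activity change below -50%, luminescence cut by over half; inconclusive means some wells, but at most half, below -50%; inactive means no replicate well below -50%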;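 further: luciferase reports HSF-1 transcriptional activity via heat shock element; 0% = median of DMSO wells and -100% = zero luminescence signal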
CHT allo act – allosteric activators of human choline transporter CHT | AID 488977 | 310,000 tested, 0.49% active | CHT-expressing cells, membrane potential dye, choline EC20; stronger effect = higher value; LV-AA mutant CHT in HEK293 cells | Q9GZV3 | B-score at 10 µM;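 active means initial fluorescence not abnormally high and integrated response B-score, plate-corrected, over 3 SD above library mean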
The depositor's hits bear a star; i = inactive; ? = inconclusive; . = not tested or not shown.

SMILES	HSF-1 act	PHOSPHO1 inh	CHT block	Lipid droplet	HSF1 inh	CHT allo act
CC1(C)Cc2c(C#N)c(SCC(=O)c3ccccc3)nc(N3CCOCC3)c2CS1	19	-10	i	-21	14	i
Cc1ccc(SCc2cn3c(C)csc3n2)cc1	91*	-21	i	5	57	i
N#CC1=C(N)SC(N)=C(C#N)C1CCc1ccccc1	9	7	-6.1*	5	15	i
CCCCC1=CC2=C(c3ccco3)C(=O)C(C)(OC(=O)c3ccc(OC)cc3)C(=O)C2=CN1C1CCCC1 (stereo not given)	25	.	-7*	.	6	i
C=CCNc1ccc(N2C(=O)C3CCC(C)CC3C2=O)cc1[N+](=O)[O-] (stereo not given)	1	28	i	-8	2	i
O=C(/C=C/c1cccc(Cl)c1)NCc1cccs1	52*	19	i	.	20	i
NC(=S)N/N=C/c1c(O)ccc2ccccc12	3	-2	i	-13	-2	i
O=C(COC(=O)c1cc[n+]([O-])cc1)Nc1ccc(SC(F)F)cc1	7	25	i	-23	8	i
COCCCN(C(=S)Nc1cc(Cl)cc(Cl)c1)C(C)c1ccccn1 (stereo not given)	-14	25	i	5	3	i
O=C(N/N=C/c1ccc(-c2cccc([N+](=O)[O-])c2)o1)c1ccccc1O	58*	23	i	3	25	i
CCOc1ccc(OCC)c(NC(=O)CSCC(=O)O)c1	-3	6	i	.	-8	i
COc1ccccc1N1CCN(Cc2cc3c(cc2O)OCO3)CC1	14	23	i	-10	-3	i
O=C(Nc1ccc(F)cc1)c1nc(S(=O)(=O)Cc2ccccc2)ncc1Cl	-89	7	i	-56	-85*	i
Cc1cc(Nc2ccc(C)c(C)c2)c2ccccc2n1	-6	25	i	-7	-8	i
COc1ccccc1OCC(=O)NNC(=S)NC(=O)c1ccco1	9	95*	i	-3	3	i
O=C(/C=C/c1cc([N+](=O)[O-])ccc1OC(F)F)NCc1ccc(F)cc1	27	6	i	13	-5	i
CC(C)NS(=O)(=O)c1ccc(NC(=O)Cc2ccsc2)cc1	7	28	i	-17	7	i
Cc1nc(CN2CCN(Cc3nc(C(c4ccccc4)c4ccccc4)no3)CC2)cs1	69*	18	i	-10	29	i
COc1ccc(-c2nsc3c(N4CCCCC4)ncnc23)cc1	-83	22	i	.	-80*	i
CCOC(=O)c1ccc2c(c1)nc(SCC(=O)c1cc3ccccc3o1)n2CC	31	90*	i	17	1	i
CNC(=S)Nc1cccc(C(C)=O)c1	4	38	i	20	-1	i
O=C(Nc1ccc(S(=O)(=O)N2CCOCC2)cc1)c1ccc(Br)o1	59*	0	i	5	12	i
CCCCCCN1C=CC(=C2C(=O)c3ccccc3C2=O)C=C1	-59	28	i	-4	?	i
CCC(=O)Nc1ccc(C(=O)N/N=C/c2cc(Br)c(OC)cc2OC)cc1	-10	-7	i	2	-13	i
O=C(C[n+]1cccc(C(=O)Nc2ccccc2)c1)c1ccc([N+](=O)[O-])cc1	132*	30	i	-36	60	i
SMILES	HSF-1 act	PHOSPHO1 inh	CHT block	Lipid droplet	HSF1 inh	CHT allo act
CN(C)c1ccc(C(=O)N2CCN(c3cc(C(F)(F)F)nc4ccccc34)CC2)cc1	2	18	i	-3	-9	i
CC(=O)OCCn1c(C)[n+](CCOC(C)=O)c2cc(Cl)c(Cl)cc21	4	6	i	5	-5	i
C=CCOC(=O)C1=C(C)NC(SCC(=O)Nc2nccs2)=C(C#N)C1c1cccs1 (stereo not given)	-2	62*	i	.	-2	i
O=C(/C=C/c1ccccc1[N+](=O)[O-])c1ccccc1Br	65*	10	i	-4	43	i
O=C(Nc1ccc(Cc2nc3ccccc3s2)cc1)c1ccncc1	0	19	i	-4	-1	i
COc1ccc(CCN(C)C(=O)c2c(C)nn(CC(C)C)c2Cl)cc1OC	-13	25	i	1	-5	i
O=C(Cc1c(F)cccc1Cl)N1CCN(S(=O)(=O)c2cccc(F)c2)CC1	9	.	i	.	1	i
COc1cccc(NC(=O)c2ccc3c(c2)N(C)CCS3)c1	92*	23	i	-3	63	i
COc1cc(C(O)P(=O)(OC(C)C)OC(C)C)cc(OC)c1OC (stereo not given)	-2	-9	i	-16	-13	i
CC(C)CSc1nnc2c(n1)[nH]c1ccccc12	59*	20	i	.	22	i
NC(=O)CSc1ncc(-c2ccccc2)[nH]1	1	74*	i	.	2	i
O=C(N/N=C/c1ccc(N2CCCCC2)o1)C(O)(c1ccccc1)c1ccccc1	66*	12	i	8	38	i
Cn1c(/C=C/c2ccc([N+](=O)[O-])o2)nc2ccccc2c1=O	62*	38	i	.	44	i
CCOC(=O)c1c(C)[nH]c(C(=O)OCc2ccccc2)c1C	62*	18	i	-20	46	i
O=C(Nc1ccc2oc(-c3cccnc3)nc2c1)c1ccc2c(c1)OCCO2	-2	35	i	10	10	i
COc1ccc(-c2cc(C(=O)O)nc3ccc4ccccc4c23)cc1OC	2	-3	i	14	-1	i
CCCC[C@@H]1CNC(=O)C(=O)N1CCc1cccc2ccccc12	-75	.	i	.	-69*	i
O=C(Cn1ncc(Cl)c(Cl)c1=O)N1CCN(S(=O)(=O)c2ccc3ccccc3c2)CC1	76*	-10	i	-4	61	i
Cc1ccc(-n2nnc(-c3cccnc3Cl)n2)cc1	70*	18	i	-14	44	i
Fc1ccc(CSc2nc3ccccc3[nH]2)cc1	61*	-4	i	-10	28	i
O=C(NCCCC1CCCC1)C1CCC(=O)N(Cc2cccc(F)c2)C1 (stereo not given)	30	0	i	2	37	i
O=C(Nc1ccc(-c2nc3cccnc3s2)cc1)C1CCCO1 (stereo not given)	-66	-6	i	16	-59*	i
O=C(O)c1ccc(-c2nc3ccccc3s2)o1	15	-5	i	25	8	i
O=[N+]([O-])C(=C1Nc2ccccc2N1)C(Cl)=C(Cl)Cl	11	43	i	-25	-4	i
O=C(Cc1ccc([N+](=O)[O-])cc1)OCc1c(F)cccc1Cl	56*	14	i	-8	39	i
Oc1ccccc1-c1cc(-c2ccco2)[nH]n1	25	73*	i	-6	9	i
O=C(CCc1nnc(COc2ccccc2)o1)NCc1ccccc1C(F)(F)F	0	15	i	-4	2	i
COc1ccc(N2CCN(C(c3cccs3)C(C)NS(=O)(=O)c3ccccc3)CC2)cc1 (stereo not given)	82*	11	i	-12	41	i
CCOC(=O)N1CCC(N2C(=O)c3ccccc3C2Nc2cc(C(=O)OC)cc(C(=O)OC)c2)CC1 (stereo not given)	-82	-5	i	.	-78*	i
